For series [1], the system named is Mus musculus. As to the kind of experiment: Hepatotoxicity in BALB/c mouse assessed as changes in serum alanine transaminase level at 50 mg/kg, iv for 2 weeks by GPT kit assay. Type of series: toxicity, organism-based. As to conditions: in vivo, 336 h.
Series [2] deals with Hepatitis C virus. As to the kind of experiment: Antiviral activity against HCV genotype 1b Con1 infected in human Huh7.5 cells assessed as stimulation of IRF9 expression at 2 uM incubated up to 96 hrs by Western blot analysis. As to conditions: Hepacivirus hominis, isolate Con1, Huh-7, TDE = time-dependent effect. Type of series: functional, organism-based.
Series [3] in a line: Cytotoxicity against BALB/c mouse splenocytes assessed as reduction in cell viability at 1 to 10 uM. Type of series: cell-based. As to conditions: splenocyte.
Series [4] has as its system Hepatitis C virus. In words: Antiviral activity against HCV genotype 1b Con1 infected in human Huh7 cells xenografted in immunodeficient NOD/SCID mouse assessed as inhibition of NS5B expression in liver at 50 mg/kg, ip up to 14 days by DAPI staining based confocal microscopy. Type of series: functional, organism-based. As to conditions: Hepacivirus hominis, isolate Con1, Huh-7.

Series [5] concerns Hepatitis C virus. In words: Antiviral activity against HCV genotype 1b Con1 infected in human Huh7.5 cells assessed as stimulation of STAT1 mRNA expression at 2 uM incubated up to 96 hrs by qRT-PCR method. As to conditions: Hepacivirus hominis, isolate Con1, Huh-7, TDE = time-dependent effect. Type of series: functional, organism-based. An outline of the steps: (§1)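 mRNA measured by SYBR Green qRT-PCR using the 2^−ΔΔCT method, normalized to GAPDH and expressed as fold change vs controls.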
(Quantitative PCR measures a nucleic acid by following its amplification.)

Series [6] concerns the target T1, Peptidyl-prolyl cis-trans isomerase A (Homo sapiens, UniProt P62937). In words: Inhibition of human Cyclophilin A interaction with HCV genotype 1b Con1 NS5B in human Huh7.5 cells at 2 uM by co-immunoprecipitation assay. Type of series: cell-based. As to conditions: Huh-7.
Target sequence in this assay (P62937 whole entry, looked up): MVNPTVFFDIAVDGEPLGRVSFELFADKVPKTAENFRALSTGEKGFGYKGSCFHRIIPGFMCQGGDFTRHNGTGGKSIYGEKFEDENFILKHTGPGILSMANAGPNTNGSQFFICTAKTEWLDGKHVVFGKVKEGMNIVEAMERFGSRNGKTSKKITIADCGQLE
The test system of series [7] is Hepatitis C virus. In words: Antiviral activity against HCV genotype 1b Con1 infected in human Huh7 cells xenografted in immunodeficient NOD/SCID mouse assessed as inhibition of NS5A expression in liver at 50 mg/kg, ip up to 14 days by DAPI staining based confocal microscopy. As to conditions: Hepacivirus hominis, isolate Con1, Huh-7. Type of series: functional, organism-based. An outline of the steps:
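Replicon-engrafted NOD/SCID mice, 50 mg/kg ip for 14 days from week 6, n=5. Paraffin liver sections incubated overnight at 4 °C with anti-human hepatocyte (Hep par 1) and anti-NS5A antibodies (1:50). Alexa 488/546 secondaries 1:100 for 2 h, DAPI 5 min, then confocal imaging.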
A general note: Xenograft models place foreign cells or tissue in a host animal.

The subject of series [8] is Hepatitis C virus. In words: Antiviral activity against HCV genotype 1b Con1 infected in human Huh7.5 cells assessed as stimulation of OAS1 mRNA expression at 2 uM incubated up to 96 hrs by qRT-PCR method. As to conditions: Hepacivirus hominis, isolate Con1, Huh-7, TDE = time-dependent effect. Type of series: functional, organism-based. An outline of the steps: as §1

Series [9] has as its system Hepatitis C virus. As to the kind of experiment: Antiviral activity against HCV genotype 1b Con1 infected in human Huh7.5 cells assessed as upregulation of IFN-alpha mRNA expression incubated up to 96 hrs by qRT-PCR method. Type of series: functional, organism-based. As to conditions: Hepacivirus hominis; isolate Con1; Huh-7. An outline of the steps: as §1
The nature of series [10]: Cytotoxicity against mock-infected human Huh7.5 cells assessed as reduction in cell viability incubated for 5 hrs by MTT assay. Type of series: cell-based, Huh-7. As to conditions: mock-infected Huh7.5 cells. Put shortly:
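Mock-infected Huh7.5 cells run alongside the JFH1-Luc antiviral assay with 3-fold serial dilutions. Viability read by MTT assay to give CC50.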
For orientation: Tetrazolium dyes change colour on reduction, which living cells bring about.

For series [11], the system named is Hepatitis C virus. In words: Antiviral activity against HCV infected in human Huh7.5 cells assessed as inhibition of IL-8 level by ELISA in presence of IFN-alpha. As to conditions: Hepacivirus hominis; Huh-7. Type of series: functional, organism-based.
Series [12] has as its system Hepatitis C virus. In words: Antiviral activity against HCV genotype 1b Con1 infected in human Huh7.5 cells assessed as reduction of IL-8 level at 2 uM incubated up to 96 hrs by ELISA. Type of series: functional, organism-based. As to conditions: Hepacivirus hominis, isolate Con1, Huh-7, TDE = time-dependent effect. An outline of the steps:
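Con1b replicon cells, 2 × 10^6/well, treated with 2 μM for up to 4 days at 37 °C. Pooled culture media assayed for IL-8 and IFN-α by ELISA.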

The target in series [13] is T1, Peptidyl-prolyl cis-trans isomerase A. In words: Inhibition of Cyclophilin A in human Huh7.5 cells infected with HCV assessed as reduction in viral RNA replication level at 0.5 to 4 uM by luciferase reporter gene assay. Type of series: cell-based. As to conditions: Huh-7. An outline of the steps: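 Huh7.5 cells infected with JFH1-Luc (Renilla luciferase reporter) virus at MOI 0.004 for 5 h at 37 °C, with or without test chemicals. Renilla luciferase activity was read from cell lysates on day 3 postinfection.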
Target sequence in this assay (P62937 whole entry, looked up): as above

For series [14], the system named is Mus musculus. As to the kind of experiment: Toxicity in BALB/c mouse assessed as changes in body weight at 50 mg/kg, iv for 2 weeks. Type of series: organism-based. As to conditions: in vivo, 336 h.
In series [15] the target is T1, Peptidyl-prolyl cis-trans isomerase A.
Target sequence in this assay (P62937 whole entry): as the sequence (P62937 whole entry, looked up) above
Series [16] concerns Hepatitis C virus. As to the kind of experiment: Antiviral activity against HCV infected in human Huh7.5 cells assessed as inhibition of IL-8 level by ELISA in presence of ribavirin. Type of series: functional, organism-based. As to conditions: Hepacivirus hominis; Huh-7.

As usually defined, the CC50 is the concentration at which the toxic effect on the cells reaches its halfway point. As usually defined, the Kd is the constant that tells how readily two partners part at equilibrium. A low value points to a tighter complex.

SMILES strings stand for the structures. Active and inactive are the calls of the source. No cut-off for these calls is given here. Some results are limits rather than exact numbers.

As for `COc1cc(C(C(=O)NC2CCCCC2)N(C(=O)Cc2c[nH]c3ccccc23)c2ccc(C(C)C)cc2)cc(OC)c1OC` (stereo unspecified), the Activity entry in series [1] was “Non-toxic”; in series [2], “tde”; in series [3], “Non-toxic”; in series [5], “tde”; in series [8], “tde”; in series [12] it was “tde”. Also, the Activity entry in [14] is “Non-toxic”. The inhibition entry in [4], in [6], in series [7], in series [11], in [13] and in series [16] was “Active” in each case. Besides, the outcome in [9] was Active. Further, in series [10], the 50% cytotoxic concentration (CC50) at 5 h was above 100000 nM. In series [15], the dissociation constant Kd turned out to be 570 nM.

The values above are taken from ChEMBL document CHEMBL3751796, “Structure-Based Discovery of Novel Cyclophilin A Inhibitors for the Treatment of Hepatitis C Virus Infections” (J Med Chem, 2015).
